# Experimental data as given in ChEMBL document CHEMBL1141219, “Chemoenzymatic synthesis of a series of 4-substituted glutamate analogues and pharmacological characterization at human glutamate transporters subtypes 1-3” (J Med Chem, 2005).
# Assays:
# Format in all cases: functional, cell-based
# [1] = biological target: Excitatory amino acid transporter 1 (Homo sapiens) (UniProt P43003); assay: Binding affinity to human EAAT1 expressed in HEK293 cells in FMP (FLPR) assay
# Procedure, shortened: (§1)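 HEK293 cells stably expressing the human transporter, seeded on poly-D-lysine plates in DMEM with 10% dialyzed FBS and G-418 for 16–24 h. Cells washed in Krebs buffer (pH 7.4), then loaded with FMP dye for 30 min at 37 °C. Read at room temperature, excitation 530 nm and emission 560 nm, for up to 1 min after substrate addition. Non-substrate inhibitors were preincubated and tested against 30 μM Glu. Seven-concentration curves from maximal responses, duplicate, at least three times.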
# [2] = biological target: Excitatory amino acid transporter 2 (Homo sapiens) (UniProt P43004); assay: Binding affinity to human EAAT2 expressed in HEK293 cells in FMP (FLPR) assay; procedure, shortened: as §1
# Sequence of Excitatory amino acid transporter 2 (Homo sapiens) (P43004 whole entry): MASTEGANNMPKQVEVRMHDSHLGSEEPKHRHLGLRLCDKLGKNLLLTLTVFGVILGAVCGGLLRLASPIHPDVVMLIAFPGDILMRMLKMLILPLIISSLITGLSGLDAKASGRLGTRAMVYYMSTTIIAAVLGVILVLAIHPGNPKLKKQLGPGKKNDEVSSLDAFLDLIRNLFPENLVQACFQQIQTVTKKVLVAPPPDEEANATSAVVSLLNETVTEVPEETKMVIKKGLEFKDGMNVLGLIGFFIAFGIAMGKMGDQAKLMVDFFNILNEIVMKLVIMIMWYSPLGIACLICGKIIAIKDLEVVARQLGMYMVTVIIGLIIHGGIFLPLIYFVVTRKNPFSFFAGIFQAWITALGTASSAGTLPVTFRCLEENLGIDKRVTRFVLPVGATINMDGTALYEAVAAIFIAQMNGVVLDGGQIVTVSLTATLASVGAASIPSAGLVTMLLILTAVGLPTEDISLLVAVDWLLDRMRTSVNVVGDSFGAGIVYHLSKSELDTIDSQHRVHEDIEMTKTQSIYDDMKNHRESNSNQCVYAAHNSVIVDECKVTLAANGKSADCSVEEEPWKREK
# [3] = biological target: T1, Excitatory amino acid transporter 3 (Homo sapiens) (UniProt P43005); assay: Binding affinity to human EAAT3 expressed in HEK293 cells in FMP (FLPR) assay; procedure, shortened: as §1
# T1 sequence (whole entry): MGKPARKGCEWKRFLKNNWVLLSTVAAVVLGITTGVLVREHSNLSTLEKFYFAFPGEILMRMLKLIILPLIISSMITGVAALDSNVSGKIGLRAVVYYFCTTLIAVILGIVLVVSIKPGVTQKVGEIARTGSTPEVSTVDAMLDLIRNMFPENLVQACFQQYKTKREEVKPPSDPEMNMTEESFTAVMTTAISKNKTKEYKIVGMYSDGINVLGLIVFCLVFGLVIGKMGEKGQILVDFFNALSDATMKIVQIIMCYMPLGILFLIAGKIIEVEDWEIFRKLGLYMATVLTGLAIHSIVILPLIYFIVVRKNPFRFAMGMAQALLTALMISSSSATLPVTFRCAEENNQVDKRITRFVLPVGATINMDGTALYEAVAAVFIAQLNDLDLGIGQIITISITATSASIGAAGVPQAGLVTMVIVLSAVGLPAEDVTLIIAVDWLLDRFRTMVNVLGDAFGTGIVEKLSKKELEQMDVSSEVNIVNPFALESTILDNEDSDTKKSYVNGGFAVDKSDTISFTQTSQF
# Sequence of Excitatory amino acid transporter 1 (Homo sapiens) (P43003 whole entry): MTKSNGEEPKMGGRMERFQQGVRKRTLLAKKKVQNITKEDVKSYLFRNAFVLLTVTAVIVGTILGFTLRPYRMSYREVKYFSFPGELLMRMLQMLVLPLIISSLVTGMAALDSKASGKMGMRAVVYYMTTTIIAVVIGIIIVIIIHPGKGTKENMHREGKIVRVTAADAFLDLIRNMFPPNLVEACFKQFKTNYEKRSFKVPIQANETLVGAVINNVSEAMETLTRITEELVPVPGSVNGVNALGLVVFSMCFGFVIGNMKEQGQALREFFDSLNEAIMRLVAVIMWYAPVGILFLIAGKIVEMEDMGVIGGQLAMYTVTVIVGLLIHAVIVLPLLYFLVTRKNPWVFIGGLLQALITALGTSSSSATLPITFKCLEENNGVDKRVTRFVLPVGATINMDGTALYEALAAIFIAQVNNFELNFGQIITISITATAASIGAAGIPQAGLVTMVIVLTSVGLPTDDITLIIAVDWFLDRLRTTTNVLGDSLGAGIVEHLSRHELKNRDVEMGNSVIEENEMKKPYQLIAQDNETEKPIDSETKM
pKm [1],pKm [2],pKm [3],SMILES
4.92,,,C[C@H](C[C@H](N)C(=O)O)C(=O)O
5.04,4.69,4.61,N[C@@H](CCC(=O)O)C(=O)O
3,3,3,N[C@@H](C[C@@H](O)C(=O)O)C(=O)O
4.06,4.21,4.16,N[C@@H](C[C@H](O)C(=O)O)C(=O)O
